Bioassay records deposited in PubChem BioAssay by several laboratories.
NR1D1 modulator – modulators of Rev-erb alpha DNA binding, primary screen, biochemical, FITC-DNA, fluorescence polarization, uHTS; Nuclear receptor subfamily 1 group D member 1 (Homo sapiens), P20393; Rev-erbα–FITC-DNA binding, 90 min; activity, % at 10 µM; hit rate 0.79% among 370,000; AID 1259318, 2017;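 active = activity above about 14%, limit read from the data; passing the limit was not always enough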
NR2E3 ag-1 – NR2E3 agonists in two-hybrid cells, primary screen, cell-based, luminescence, CHO-S, Gal4-NCOR/VP16-NR2E3. Photoreceptor-specific nuclear receptor (Homo sapiens), Q9Y5X4. luciferase. inhibition of corepressor binding, % at 3.98 µM. hit rate 0.35% among 360,000;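 active = inhibition above the mean of all tested compounds plus 3 SD, cut at about 70% in these data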;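 note: higher means lower luciferase signal from less NR2E3 corepressor binding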
Target sequence (Q9Y5X4 whole entry, looked up, the tested form may be a part): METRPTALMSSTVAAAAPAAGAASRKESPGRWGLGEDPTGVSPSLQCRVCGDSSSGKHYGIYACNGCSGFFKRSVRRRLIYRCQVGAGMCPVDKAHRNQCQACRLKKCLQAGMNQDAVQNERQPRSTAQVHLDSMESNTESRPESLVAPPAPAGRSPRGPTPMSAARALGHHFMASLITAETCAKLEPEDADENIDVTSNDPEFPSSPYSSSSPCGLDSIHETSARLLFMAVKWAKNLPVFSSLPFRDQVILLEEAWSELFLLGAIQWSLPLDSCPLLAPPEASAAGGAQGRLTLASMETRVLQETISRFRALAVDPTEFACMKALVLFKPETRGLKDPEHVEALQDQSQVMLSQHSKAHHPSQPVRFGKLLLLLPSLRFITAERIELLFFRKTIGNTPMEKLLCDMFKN
PG9 binder – binders of HIV-1 gp120 antibody PG9, primary screen, biochemical, TR-FRET; HIV-1 gp120 / PG9 antibody interaction; TR-FRET gp120-PG9 antibody binding; inhibition, % at 6.7 µM; hit rate 0.43% among 360,000; AID 624416, 2012; in the data active = inhibition above about 8.5%
NR2E3 ag-2 – inhibitors of NR2E3-RetCOR corepressor binding, primary screen, NR2E3 agonist project, biochemical, TR-FRET, GST-NR2E3, biotin-RetCOR | 1536-well | inhibition of corepressor binding, % at 4.78 µM | hit rate 0.12% among 320,000 | AID 2300, 2010;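 active = percent inhibition above the cutoff of mean plus 3 SD of all tested compounds, set per screening campaign, cut at about 20% in these data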
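Material: NR2E3–RetCOR corepressor complex | Quantity: 1.35 nM GST-tagged NR2E3 final | Schedule: 5 h at 4 °C | Replication: Singlicate compound wells | Reagent: RetCOR corepressor, biotinylated, 7 nM | Controls: Biotin wells as high control, 0.6% DMSO wells as low control | Signal: TR-FRET, Eu(K)-anti-GST donor, streptavidin-D2 acceptor, ex 340, em 617/671 nm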
NR1D1 mod conf – modulators of Rev-erb alpha DNA binding, confirmation, biochemical, FITC-DNA, fluorescence polarization, single point. hit rate 61% among 3,000. activation, % at 25 µM. shares compounds with NR1D1 modulator. 90 min;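 active = activation at or above a set limit, or at least 3 SD above the negative control mean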
RORg counter – modulation of RORgamma DNA binding, dose response, counter-screen for Rev-erb alpha modulator project, biochemical, fluorescence polarization, FITC-DNA; hit rate 8% among 910; IC50, µM; shares compounds with NR1D1 modulator; purified RORgamma protein-FITC-DNA binding; AID 1259320, 2017;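 active = Compounds whose fitted half-maximal concentration for disrupting protein-DNA binding is below 10 micromolar; the record names Rev-erb in its text, so the target is in doubt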
Each line names hits and unclear results; the compound was inactive in the other large screens (follow-up assays come after a bar, where shown). Sampled rows, rich in hits. Any-hit rate of the full collection: about 1.4%.

Cc1ccc(S(=O)(=O)N2CCC(C(=O)Nc3ccc4c(c3)OCO4)CC2)cc1	none
C#CCOCCOCCOCCNc1nc(N2CCN(C(=O)[C@H](CCCCN)n3cc([C@@H](N)CC(C)C)nn3)CC2)nc(N2CCN(C(=O)[C@H](Cc3cc4ccccc4[nH]3)n3cc([C@@H](N)CC(C)C)nn3)CC2)n1	none (no result: NR2E3 ag-1, PG9 binder, NR2E3 ag-2)
CC(NC(=O)CSc1nnc(-c2cc3cc(Cl)ccc3o2)n1C)c1ccccc1 (stereo not drawn)	none
C[C@@H](NC(=O)[C@@H]1CCCN1C(=O)OC(C)(C)C)c1ccccc1	none (no result: NR2E3 ag-2)
N#C/C(=C\c1ccccc1C(F)(F)F)C(=O)Nc1ccccc1	none
CCc1ccc([C@H]2[C@@H]3C(=O)C[C@@H]4C(=O)N(C)C(=O)[C@@H]4[C@@H]3CN2S(=O)(=O)c2ccc(C)cc2)cc1	NR1D1 modulator 16 (no result: NR2E3 ag-2) | NR1D1 mod conf inactive
CCOc1cccc(-c2nnc3sc(-c4cccs4)nn23)c1	NR1D1 modulator 29 | NR1D1 mod conf 20
CN1CCCCC(NC(=O)c2ccc3ccccc3c2)C1=O (stereo not drawn)	none (no result: NR2E3 ag-1, NR2E3 ag-2)
Cc1cc(NC(=O)CSc2nc3ccccc3cc2C#N)no1	NR1D1 modulator 27 | NR1D1 mod conf 18
O=c1[nH]cnc2c1sc1nc(C(F)F)cc(-c3ccccc3)c12	NR1D1 modulator 31.6 | NR1D1 mod conf 28.1
COc1cccc(NC(=O)CSc2nc3ccccc3c3nc4ccccc4n23)c1	NR1D1 modulator 54 | NR1D1 mod conf inactive
O=C(c1ccc(Cl)cc1)c1cnc(Nc2ccccc2Cl)s1	NR1D1 modulator 34.9 | NR1D1 mod conf inactive
CC1(C)Cc2c(c(N3CCOCC3)nc3sc4c(NN)ncnc4c23)CS1	NR1D1 modulator 28.1 | NR1D1 mod conf 33.7 | RORg counter inactive
COc1cc(OC)c2c(O)c3c(=O)cc(C)oc3c(-c3c(OC)cc4cc5c(c(O)c4c3O)C(=O)CC(C)(O)O5)c2c1 (stereo not drawn)	none (no result: NR2E3 ag-1, PG9 binder, NR2E3 ag-2)
COC(=O)c1cc(-c2ccc3ccccc3c2)c(=O)n2c1CCC2	none (no result: NR2E3 ag-1, PG9 binder, NR2E3 ag-2)
FC(F)(F)c1ccc(N2CCN(c3ncnc4c3nnn4Cc3ccccc3)CC2)nc1	NR1D1 modulator 20.8 | NR1D1 mod conf inactive
Cn1nc(C(C)(C)C)cc1NC(=O)C1(C)CCN1C(=O)Cc1ccc(-c2ccccc2)cc1 (stereo not drawn)	none (no result: NR2E3 ag-2)
CCc1cc2c(-c3ccccc3)cc(=O)oc2c(CN2CCOCC2)c1O	none
CCCCN(C)C1=CC2=CC(=C(C#N)C#N)CCC2CC1 (stereo not drawn)	NR1D1 modulator 69 | NR1D1 mod conf 34 | RORg counter inactive
Cc1ccc(-n2c(N)c(C#N)c(-c3ccc(Cl)cc3)c(C#N)c2=O)cc1	NR1D1 modulator 49.3 | NR1D1 mod conf 39.4 | RORg counter inactive
COc1cccc(CN2CCC2(C)C(=O)Nc2ccc(Cl)c(Cl)c2)c1F (stereo not drawn)	none (no result: NR2E3 ag-2)
CCc1ccc([C@H]2[C@@H]3C(=O)C[C@@H]4C(=O)N(CC)C(=O)[C@@H]4[C@@H]3CN2S(=O)(=O)c2ccc(C)cc2)cc1	none (no result: NR2E3 ag-2)
CS(=O)(=O)c1ccc(C(=O)Nc2ccc(N3CCCCC3)cc2)c(Cl)c1	none
COC(=O)[C@]12C[C@H](CC(=O)NCC34CC5CC(CC(C5)C3)C4)C(=O)N(CCc3ccc(OC)c(OC)c3)C1=C[C@H](C(C)C)O[C@@H]2C1CC1	none (no result: NR2E3 ag-1, PG9 binder, NR2E3 ag-2)
COCCN(CCOC)Cc1cc(=O)oc2cc(C)c(Cl)cc12	none (no result: NR2E3 ag-2)
O=C(c1ccccc1)N1N=C(c2ccccc2O)CC1c1ccccc1 (stereo not drawn)	NR1D1 modulator 57 | NR1D1 mod conf 36 | RORg counter 6.9
N[C@@H](CCC(=O)N[C@@H](CS)C(=O)NCC(=O)O)C(=O)O	none (no result: NR2E3 ag-1, PG9 binder, NR2E3 ag-2)
CCN(CC)C1=CC2=CC(=C(C#N)C#N)CCC2CC1 (stereo not drawn)	NR1D1 modulator 66 | NR1D1 mod conf 24
CCOC(=O)c1c(NC(=S)Nc2ccc(C)cc2)sc2c1CCC2	NR1D1 modulator 76 | NR1D1 mod conf 84 | RORg counter inactive
Cn1c(=O)c(Sc2ccccc2)c(O)c2ccccc21	none
CC(=O)Nc1ccc(Nc2c3c4c(cccc4n(C)c2=O)C(=O)c2ccccc2-3)cc1	NR1D1 modulator 33 | NR1D1 mod conf 31 | RORg counter inactive
COc1ccc2cc(/C=N/NC(=O)c3c(Cl)cnn3C)c(Cl)nc2c1	NR1D1 modulator 24 | NR1D1 mod conf inactive
CCOC(=O)C1=NOC(C(=O)Nc2cc(C)cc(C)c2)(C(=O)C2CC2)C1 (stereo not drawn)	none (no result: NR2E3 ag-1, PG9 binder, NR2E3 ag-2)
CCOC(=O)N[C@H](C(=O)N1CCC[C@H]1C(=O)NCc1ccccc1)C(C)C	none (no result: NR2E3 ag-1, NR2E3 ag-2)
COc1ccc(CCNC(=O)CNC(=O)c2nn(-c3ccc(OC)c(OC)c3)c(=O)c3ccccc23)cc1OC	none
COc1cc(OC)cc(C(=O)Nc2ccc(S(=O)(=O)Nc3ccccn3)cc2)c1	NR1D1 modulator 25 | NR1D1 mod conf inactive
C[C@@H]1C=CCCO[C@]12C(=O)N(CC1CC1)c1cccc(Br)c12	NR1D1 modulator 13 (no result: NR2E3 ag-1, NR2E3 ag-2) | NR1D1 mod conf inactive
Cc1ccc(Nc2nc(NCC3CC3)nc3ccsc23)c(C)c1	none (no result: NR2E3 ag-2)
CCCS(=O)(=O)NC(=O)C1(C)CCCN(C(=O)c2ccc(OC)cc2)C1 (stereo not drawn)	none (no result: NR2E3 ag-2)
CSc1ccccc1C(=O)OCC(=O)N1CCCCCC1	none (no result: NR2E3 ag-2)
COc1ccc(OC)c(C(=O)COC(=O)c2[nH]c(C)c(C(C)=O)c2C)c1	NR1D1 modulator 16 (no result: NR2E3 ag-2) | NR1D1 mod conf inactive
CCOC(=O)c1sc2nc(NC(=O)COc3ccccc3)sc2c1C	NR1D1 modulator 22.7 | NR1D1 mod conf 14.0
COc1cccc(-n2c(O)c(C=NCc3ccccn3)c3ccccc3c2=O)c1	none
CCCCCCCCCCCCCCCC[n+]1cccc2ccccc21	none
COc1ccc(N2CCN(c3ccc(NC(=O)C4CCCCC4)cc3C#N)CC2)cc1	NR1D1 modulator 30 | NR1D1 mod conf inactive
CCC(=O)c1cn(CC(=O)Nc2cccc(OC)c2)c2ccccc12	NR1D1 modulator 26 | NR1D1 mod conf inactive
OC[C@@H]1CN(Cc2ccccc2)C[C@H](n2cnc3c(N4CCOCC4)ncnc32)O1	none (no result: NR2E3 ag-2)
Cc1cc(NC(=O)CSc2nc3c(cc2C#N)CCC3)no1	NR1D1 modulator 23.0 | NR1D1 mod conf inactive
CCN1/C(=C/c2ccc3ccccc3[n+]2CCCS(=O)(=O)[O-])C=Cc2cc(C)ccc21	none (no result: NR2E3 ag-2)
CCOC(=O)CNC(=O)c1cc(-c2ccccn2)nc2c(C)c(Cl)ccc12	NR1D1 modulator 19 | NR1D1 mod conf 22
COc1ccccc1C(=O)COC(=O)Cn1[nH]c(=O)c2ccccc2c1=O	NR1D1 modulator 22 | NR1D1 mod conf inactive
